Experimental data: ChEMBL document CHEMBL1764975, “A new DNA gyrase inhibitor subclass of the cyclothialidine family based on a bicyclic dilactam-lactone scaffold. Synthesis and antibacterial properties” (J Med Chem, 2011)
≈ marks a conversion by molar mass, not a printed value.

system: Staphylococcus aureus; experiment: Antimicrobial activity against Staphylococcus aureus Smith infected in iv dosed septicaemia Swiss albino mouse model after 4 days; assay type: functional; conditions: 96 h
Method in brief: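 Septicaemia model in mice infected with S. aureus Smith, compound given iv. In experiments with 0-1 survivors among 5-10 control mice, ED₅₀ (mg/kg) taken as lowest dose giving 3-5 survivors out of 5 infected mice.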

SMILES	ED50 [mg/kg]
COc1cc(O)c2c(c1C)C(=O)OCCCCC(=S)N[C@H](c1nc(C)no1)CSC2	> 25
COc1cc(O)c2c(c1Br)C(=O)OCCCCC(=O)N[C@H](c1nc(C)no1)CSC2	25
COc1cc(O)c2c(c1Br)C(=O)OCCCCC(=S)N[C@H](c1nc(C)no1)CSC2	> 25

system: Staphylococcus aureus; experiment: Plasma shift, ratio of MIC for Staphylococcus aureus Smith in presence of mouse plasma to MIC for Staphylococcus aureus Smith in absence of mouse plasma; assay type: functional; conditions: not given
Method in brief: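 Agar dilution MICs against S. aureus Smith were run on BHI agar mixed 1:1 with mouse plasma and on plain BHI agar. The plasma shift is the MIC with plasma divided by the MIC on BHI agar alone.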

SMILES	Ratio
COc1cc(O)c2c(c1C)C(=O)OCCCCC(=S)N[C@H](c1nc(C)no1)CSC2	8
COc1cc(O)c2c(c1Br)C(=O)OCCCCC(=O)N[C@H](c1nc(C)no1)CSC2	4
COc1cc(O)c2c(c1Br)C(=O)OCCCCC(=S)N[C@H](c1nc(C)no1)CSC2	8

system: Staphylococcus aureus; experiment: Antimicrobial activity against multidrug-resistant Staphylococcus aureus after 18 hrs by agar dilution method; assay type: functional; conditions: not given
Method in brief: (§1)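 Agar dilution on Mueller-Hinton agar, inoculum 10⁴ CFU/spot, against panels of multiresistant clinical strains (S. aureus 11, E. faecalis 16, E. faecium 23). MIC_50/90 in μg/mL taken as the minimum concentration inhibiting at least 50% or 90% of the strains tested.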

SMILES	MIC50 [µg/mL]	MIC90 [µg/mL]
CC(=O)NC[C@H]1CN(c2ccc(N3CCOCC3)c(F)c2)C(=O)O1 [LINEZOLID]	1 (≈ 2.96 µM)	2 (≈ 5.93 µM)
COc1cc(O)c2c(c1C)C(=O)OCCCCC(=S)N[C@H](c1nc(C)no1)CSC2	1 (≈ 2.21 µM)	1 (≈ 2.21 µM)

system: Staphylococcus aureus; experiment: (§2) Antimicrobial activity against Staphylococcus aureus Smith after 18 hrs by agar dilution method; assay type: functional; conditions: not given
Method in brief: (§3)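 Agar dilution on Mueller-Hinton medium, inoculum 10⁴ CFU/spot; MIC is the minimum inhibitory concentration against the named strain.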

SMILES	MIC [µg/mL]
COc1cc(O)c2c(c1C)C(=O)OCCCCC(=S)N[C@H](c1nc(C)no1)CSC2	0.06 (≈ 0.133 µM)
COc1cc(O)c2c(c1Br)C(=O)OCCCCC(=O)N[C@H](c1nc(C)no1)CSC2	< 0.12
COc1cc(O)c2c(c1Br)C(=O)OCCCCC(=S)N[C@H](c1nc(C)no1)CSC2	< 0.12

system: Staphylococcus epidermidis; experiment: Antimicrobial activity against Staphylococcus epidermidis 16/2 after 18 hrs by agar dilution method; assay type: functional; conditions: 16/2, 18 h; method in brief: as §3

SMILES	MIC [µg/mL]
COc1cc(O)c2c(c1C)C(=O)OCCCCC(=S)N[C@H](c1nc(C)no1)CSC2	0.01 (≈ 0.0221 µM)
COc1cc(O)c2c(c1Br)C(=O)OCCCCC(=O)N[C@H](c1nc(C)no1)CSC2	< 0.12
COc1cc(O)c2c(c1Br)C(=O)OCCCCC(=S)N[C@H](c1nc(C)no1)CSC2	< 0.12

system: Moraxella catarrhalis; experiment: Antimicrobial activity against multidrug-resistant Moraxella catarrhalis after 18 hrs by agar dilution method; assay type: functional; conditions: not given
Method in brief: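 Agar dilution on Mueller-Hinton agar supplemented with sheep blood (5% v/v), inoculum 10⁵ CFU/spot, against 20 multiresistant M. catarrhalis strains. MIC_50/90 in μg/mL taken as the minimum concentration inhibiting at least 50% or 90% of the strains.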

SMILES	MIC50 [µg/mL]	MIC90 [µg/mL]
CC(=O)NC[C@H]1CN(c2ccc(N3CCOCC3)c(F)c2)C(=O)O1 [LINEZOLID]	8 (≈ 23.7 µM)	16 (≈ 47.4 µM)
COc1cc(O)c2c(c1C)C(=O)OCCCCC(=S)N[C@H](c1nc(C)no1)CSC2	2 (≈ 4.43 µM)	2 (≈ 4.43 µM)
CC1(C)S[C@@H]2[C@H](NC(=O)Cc3ccccc3)C(=O)N2[C@H]1C(=O)O [PENICILLIN G]	8 (≈ 23.9 µM)	32 (≈ 95.7 µM)

system: Escherichia coli; experiment: Antimicrobial activity against Escherichia coli 25922 after 18 hrs by agar dilution method; assay type: functional; conditions: Escherichia coli, 25922, 18 h; method in brief: as §3

SMILES	MIC [µg/mL]
COc1cc(O)c2c(c1C)C(=O)OCCCCC(=S)N[C@H](c1nc(C)no1)CSC2	> 64
COc1cc(O)c2c(c1Br)C(=O)OCCCCC(=O)N[C@H](c1nc(C)no1)CSC2	64 (≈ 128 µM)
COc1cc(O)c2c(c1Br)C(=O)OCCCCC(=S)N[C@H](c1nc(C)no1)CSC2	> 64

system: Enterococcus faecium; experiment: Antimicrobial activity against multidrug-resistant Enterococcus faecium after 18 hrs by agar dilution method; assay type: functional; conditions: not given; method in brief: as §1

SMILES	MIC50 [µg/mL]	MIC90 [µg/mL]
CC(=O)NC[C@H]1CN(c2ccc(N3CCOCC3)c(F)c2)C(=O)O1 [LINEZOLID]	1 (≈ 2.96 µM)	2 (≈ 5.93 µM)
COc1cc(O)c2c(c1C)C(=O)OCCCCC(=S)N[C@H](c1nc(C)no1)CSC2	8 (≈ 17.7 µM)	8 (≈ 17.7 µM)

system: Escherichia coli; experiment: Inhibition of Escherichia coli DNA gyrase A2B2 complex after 30 mins by supercoiling assay; conditions: not given

SMILES	MNEC [µg/mL]
COc1cc(O)c2c(c1C)C(=O)OCCCCC(=S)N[C@H](c1nc(C)no1)CSC2	0.004
COc1cc(O)c2c(c1Br)C(=O)OCCCCC(=O)N[C@H](c1nc(C)no1)CSC2	0.005
COc1cc(O)c2c(c1Br)C(=O)OCCCCC(=S)N[C@H](c1nc(C)no1)CSC2	0.005

system: Staphylococcus aureus; experiment: as §2; assay type: functional; conditions: not given; method in brief: as §3

SMILES	MIC [µg/mL]
COc1cc(O)c2c(c1C)C(=O)OCCCCC(=S)N[C@H](c1nc(C)no1)CSC2	0.06 (≈ 0.133 µM)
COc1cc(O)c2c(c1Br)C(=O)OCCCCC(=O)N[C@H](c1nc(C)no1)CSC2	0.12 (≈ 0.24 µM)
COc1cc(O)c2c(c1Br)C(=O)OCCCCC(=S)N[C@H](c1nc(C)no1)CSC2	0.12 (≈ 0.232 µM)

system: Streptococcus pneumoniae; experiment: Antimicrobial activity against multidrug-resistant Streptococcus pneumoniae after 18 hrs by agar dilution method; assay type: functional; conditions: not given
Method in brief: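 Agar dilution on IsoSensitest agar supplemented with sheep blood (5% v/v), inoculum 10⁴ CFU/spot, against 21 multiresistant S. pneumoniae strains. MIC_50/90 in μg/mL taken as the minimum concentration inhibiting at least 50% or 90% of the strains.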

SMILES	MIC50 [µg/mL]	MIC90 [µg/mL]
CC(=O)NC[C@H]1CN(c2ccc(N3CCOCC3)c(F)c2)C(=O)O1 [LINEZOLID]	1 (≈ 2.96 µM)	2 (≈ 5.93 µM)
COc1cc(O)c2c(c1C)C(=O)OCCCCC(=S)N[C@H](c1nc(C)no1)CSC2	1 (≈ 2.21 µM)	2 (≈ 4.43 µM)
CC1(C)S[C@@H]2[C@H](NC(=O)Cc3ccccc3)C(=O)N2[C@H]1C(=O)O [PENICILLIN G]	2 (≈ 5.98 µM)	8 (≈ 23.9 µM)

system: Streptococcus pyogenes; experiment: Antimicrobial activity against Streptococcus pyogenes b15 after 18 hrs by agar dilution method; assay type: functional; conditions: b15, 18 h; method in brief: as §3

SMILES	MIC [µg/mL]
COc1cc(O)c2c(c1C)C(=O)OCCCCC(=S)N[C@H](c1nc(C)no1)CSC2	0.25 (≈ 0.554 µM)
COc1cc(O)c2c(c1Br)C(=O)OCCCCC(=O)N[C@H](c1nc(C)no1)CSC2	< 0.12
COc1cc(O)c2c(c1Br)C(=O)OCCCCC(=S)N[C@H](c1nc(C)no1)CSC2	0.12 (≈ 0.232 µM)

system: Haemophilus influenzae; experiment: Antimicrobial activity against multidrug-resistant Haemophilus influenzae after 18 hrs by agar dilution method; assay type: functional; conditions: not given
Method in brief: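 Agar dilution on Haemophilus test medium, inoculum 10⁵ CFU/spot, against 21 multiresistant H. influenzae strains. MIC_50/90 in μg/mL taken as the minimum concentration inhibiting at least 50% or 90% of the strains.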

SMILES	MIC50 [µg/mL]	MIC90 [µg/mL]
CC(=O)NC[C@H]1CN(c2ccc(N3CCOCC3)c(F)c2)C(=O)O1 [LINEZOLID]	8 (≈ 23.7 µM)	16 (≈ 47.4 µM)
COc1cc(O)c2c(c1C)C(=O)OCCCCC(=S)N[C@H](c1nc(C)no1)CSC2	8 (≈ 17.7 µM)	16 (≈ 35.4 µM)
CC1(C)S[C@@H]2[C@H](NC(=O)Cc3ccccc3)C(=O)N2[C@H]1C(=O)O [PENICILLIN G]	32 (≈ 95.7 µM)	> 32

system: Staphylococcus aureus; experiment: Antimicrobial activity against Staphylococcus aureus ATCC 25923 after 18 hrs by agar dilution method; assay type: functional; conditions: ATCC 25923, 18 h; method in brief: as §3

SMILES	MIC [µg/mL]
COc1cc(O)c2c(c1C)C(=O)OCCCCC(=S)N[C@H](c1nc(C)no1)CSC2	0.12 (≈ 0.266 µM)
COc1cc(O)c2c(c1Br)C(=O)OCCCCC(=O)N[C@H](c1nc(C)no1)CSC2	< 0.12
COc1cc(O)c2c(c1Br)C(=O)OCCCCC(=S)N[C@H](c1nc(C)no1)CSC2	< 0.12

system: not listed separately; experiment: Octanol-water partition coefficient, log D of the compound at pH 7.4 by shake-flask method; assay type: physicochemical; conditions: not given
Method in brief: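 Octanol/water partition measured by shake-flask at pH 7.4.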

SMILES	logD
COc1cc(O)c2c(c1C)C(=O)OCCCCC(=S)N[C@H](c1nc(C)no1)CSC2	3.09
COc1cc(O)c2c(c1Br)C(=O)OCCCCC(=O)N[C@H](c1nc(C)no1)CSC2	2.18
COc1cc(O)c2c(c1Br)C(=O)OCCCCC(=S)N[C@H](c1nc(C)no1)CSC2	3.23

system: Enterococcus faecalis; experiment: Antimicrobial activity against multidrug-resistant Enterococcus faecalis after 18 hrs by agar dilution method; assay type: functional; conditions: not given; method in brief: as §1

SMILES	MIC50 [µg/mL]	MIC90 [µg/mL]
CC(=O)NC[C@H]1CN(c2ccc(N3CCOCC3)c(F)c2)C(=O)O1 [LINEZOLID]	2 (≈ 5.93 µM)	2 (≈ 5.93 µM)
COc1cc(O)c2c(c1C)C(=O)OCCCCC(=S)N[C@H](c1nc(C)no1)CSC2	4 (≈ 8.86 µM)	4 (≈ 8.86 µM)

system: Enterococcus faecalis; experiment: Antimicrobial activity against Enterococcus faecalis 6 after 18 hrs by agar dilution method; conditions: Enterococcus faecalis, 6, 18 h

SMILES	MIC [µg/mL]
COc1cc(O)c2c(c1C)C(=O)OCCCCC(=S)N[C@H](c1nc(C)no1)CSC2	0.25 (≈ 0.554 µM)
COc1cc(O)c2c(c1Br)C(=O)OCCCCC(=O)N[C@H](c1nc(C)no1)CSC2	0.12 (≈ 0.24 µM)
COc1cc(O)c2c(c1Br)C(=O)OCCCCC(=S)N[C@H](c1nc(C)no1)CSC2	0.12 (≈ 0.232 µM)

system: Stenotrophomonas maltophilia; experiment: Antimicrobial activity against Xanthomonas maltophilia IAC 739 after 18 hrs by agar dilution method; assay type: functional; conditions: IAC 739, 18 h; method in brief: as §3

SMILES	MIC [µg/mL]
COc1cc(O)c2c(c1C)C(=O)OCCCCC(=S)N[C@H](c1nc(C)no1)CSC2	0.5 (≈ 1.11 µM)
COc1cc(O)c2c(c1Br)C(=O)OCCCCC(=O)N[C@H](c1nc(C)no1)CSC2	2 (≈ 4 µM)
COc1cc(O)c2c(c1Br)C(=O)OCCCCC(=S)N[C@H](c1nc(C)no1)CSC2	1 (≈ 1.94 µM)
